{"source": "ChEMBL document CHEMBL4354843", "about": "“Structure-Based Design of a Potent and Selective Covalent Inhibitor for SRC Kinase That Targets a P-Loop Cysteine” (J Med Chem, 2020)", "key": {"[1]": {"target": "Cyclin-dependent kinase 2 homolog (Plasmodium falciparum (isolate 3D7)) (UniProt P61075)", "assay": "Binding affinity to wild-type Plasmodium falciparum full length PK5 (M1 to N288 residues) expressed in mammalian expression system assessed as residual binding level at 1 uM by Kinomescan method relative to control", "how_it_was_run": "(§1)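 Active-site-directed KinomeScan competition binding panel covering 468 kinases, compound tested at 1 μM. Each readout is the kinase signal remaining with compound, expressed as a percentage of the DMSO control. […]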"}, "[2]": {"target": "Mitogen-activated protein kinase 4 (Homo sapiens) (UniProt P31152)", "assay": "Binding affinity to wild-type human partial length ERK4 (M1 to L365 residues) expressed in bacterial expression system assessed as residual binding level at 1 uM by Kinomescan method relative to control"}, "[3]": {"target": "Activin receptor type-2A (Homo sapiens) (UniProt P27037)", "assay": "Binding affinity to wild-type human ACVR2A (V171 to T499 residues) expressed in bacterial expression system assessed as residual binding level at 1 uM by Kinomescan method relative to control", "how_it_was_run": "as §1"}, "[4]": {"target": "Inhibitor of nuclear factor kappa-B kinase subunit beta (Homo sapiens) (UniProt O14920)", "assay": "Binding affinity to wild-type human full length IKK-beta (M1 to S756 residues) expressed in mammalian expression system assessed as residual binding level at 1 uM by Kinomescan method relative to control", "how_it_was_run": "as §1"}, "[5]": {"target": "Uncharacterized serine/threonine-protein kinase SBK3 (Homo sapiens) (UniProt P0C264)", "assay": "Binding affinity to wild-type human partial length SgK110 (L22 to R329 residues) expressed in bacterial expression system assessed as residual binding level at 1 uM by Kinomescan method relative to control", "how_it_was_run": "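Active site-directed competition binding panel (KinomeScan, 468 kinases). Test compound at 1 μM. Read-out is kinase binding remaining versus DMSO control, expressed as percent of control. Scores above 35% are treated as weak binding.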"}, "[6]": {"target": "Serine/threonine-protein kinase WNK1 (Homo sapiens) (UniProt Q9H4A3)", "assay": "Binding affinity to wild-type human partial length WNK1 (Q194 to A490 residues) expressed in mammalian expression system assessed as residual binding level at 1 uM by Kinomescan method relative to control"}, "[7]": {"target": "Receptor-interacting serine/threonine-protein kinase 2 (Homo sapiens) (UniProt O43353)", "assay": "Binding affinity to wild-type human partial length RIPK2 (M1 to K310 residues) expressed in bacterial expression system assessed as residual binding level at 1 uM by Kinomescan method relative to control"}, "[8]": {"target": "Casein kinase II subunit alpha' (Homo sapiens) (UniProt P19784)", "assay": "Binding affinity to wild-type human full length CSNK2A2 (M1 to R350 residues) expressed in mammalian expression system assessed as residual binding level at 1 uM by Kinomescan method relative to control", "how_it_was_run": "as §1"}, "[9]": {"target": "Casein kinase I isoform gamma-1 (Homo sapiens) (UniProt Q9HCP0)", "assay": "Binding affinity to wild-type human partial length CSNK1G1 (T15 to S353 residues) expressed in bacterial expression system assessed as residual binding level at 1 uM by Kinomescan method relative to control"}, "Mus musculus": {"tested_on": "Mus musculus", "assay": "In vivo inhibition of SRC in C57B6 mouse assessed as reduction in phosphorylation of SRC Y416 at 5 mg/kg, ip measured after 2 to 4 hrs by Western blot analysis", "type": "functional, organism-based", "how_it_was_run": "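Adult C57B6 mice, n = 2 per condition, dosed intraperitoneally 5 mg/kg three times every 12 h; vehicle 5% DMSO/95% D5W. Spleens taken 2 or 4 h after the final dose and lysed in M-PER with protease/phosphatase inhibitors. Lysates blotted for phospho-SRC Y416, total SRC and β-actin.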"}, "[10]": {"target": "Ribosomal protein S6 kinase alpha-5 (Homo sapiens) (UniProt O75582)", "assay": "Binding affinity to wild-type human partial length C-terminal RPS6KA5 kinase domain 2 (V390 to T718 residues) expressed in bacterial expression system assessed as residual binding level at 1 uM by Kinomescan method relative to control"}, "[11]": {"target": "Fibroblast growth factor receptor 3 (Homo sapiens) (UniProt P22607)", "assay": "Binding affinity to wild-type human partial length FGFR3 (R442 to S771 residues) expressed in bacterial expression system assessed as residual binding level at 1 uM by Kinomescan method relative to control"}, "[12]": {"target": "Serine/threonine-protein kinase 33 (Homo sapiens) (UniProt Q9BYT3)", "assay": "Binding affinity to wild-type human full length STK33 (M1 to L514 residues) expressed in bacterial expression system assessed as residual binding level at 1 uM by Kinomescan method relative to control"}, "[13]": {"tested_on": "Epidermal growth factor receptor (Homo sapiens), P00533 [UNDEFINED MUTATION]", "assay": "Binding affinity to human partial length EGFR L747-T751del/Sins mutant expressed in bacterial expression system assessed as residual binding level at 1 uM by Kinomescan method relative to control", "how_it_was_run": "(§2)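 KinomeScan active site-directed competition binding panel (468 kinases), compound tested at 1 μM. Result expressed as remaining kinase signal versus DMSO control (percent of control).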"}, "[14]": {"target": "Serine/threonine-protein kinase 38-like (Homo sapiens) (UniProt Q9Y2H1)", "assay": "Binding affinity to wild-type human partial length NDR2 (N34 to E447 residues) expressed in bacterial expression system assessed as residual binding level at 1 uM by Kinomescan method relative to control", "how_it_was_run": "(§3)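 Active-site-directed competition binding panel of 468 kinases (KinomeScan), compound at 1 μM. The read-out is kinase remaining bound, given as a percentage of the DMSO control. […]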"}, "[15]": {"target": "Protein kinase C theta type (Homo sapiens) (UniProt Q04759)", "assay": "Binding affinity to wild-type human partial length PRKCQ (L350 to S706 residues) expressed in bacterial expression system assessed as residual binding level at 1 uM by Kinomescan method relative to control", "how_it_was_run": "as §3"}, "[16]": {"target": "Ephrin type-B receptor 4 (Homo sapiens) (UniProt P54760)", "assay": "Binding affinity to wild-type human partial length EPHB4 (H585 to G892 residues) expressed in bacterial expression system assessed as residual binding level at 1 uM by Kinomescan method relative to control"}, "[17]": {"target": "Activin receptor type-1B (Homo sapiens) (UniProt P36896)", "assay": "Binding affinity to wild-type human ACVR1B (S187 to I505 residues) expressed in bacterial expression system assessed as residual binding level at 1 uM by Kinomescan method relative to control", "how_it_was_run": "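KinomeScan, an active site-directed competition binding panel of 468 kinases. The test compound was at 1 μM. The readout is remaining kinase binding as a percentage of the DMSO control. Scores above 35% were treated as weak binding and not listed.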"}, "[18]": {"tested_on": "Hepatocyte growth factor receptor (Homo sapiens), P08581 [M1250T]", "assay": "Binding affinity to human partial length MET M1250T mutant (D1010 to S1367 residues) expressed in bacterial expression system assessed as residual binding level at 1 uM by Kinomescan method relative to control", "how_it_was_run": "as §2"}, "[19]": {"tested_on": "Hepatocyte growth factor receptor (Homo sapiens), P08581 [Y1235D]", "assay": "Binding affinity to human partial length MET Y1235D mutant (D1010 to S1367 residues) expressed in bacterial expression system assessed as residual binding level at 1 uM by Kinomescan method relative to control", "how_it_was_run": "as §2"}}, "note": "Activity calls are given as the source filed them. No cut-off for these calls is given here.", "data": [{"smiles": "C=CC(=O)Nc1ccccc1Nc1nc(Nc2ccc(N3CCN(C)CC3)cc2)ncc1C(=O)Nc1c(C)cccc1Cl", "values": [{"measurement": "Activity", "setting": "[1]", "result": 100, "unit": "%"}, {"measurement": "Activity", "setting": "[2]", "result": 100, "unit": "%"}, {"measurement": "Activity", "setting": "[3]", "result": 100, "unit": "%"}, {"measurement": "Activity", "setting": "[4]", "result": 100, "unit": "%"}, {"measurement": "Activity", "setting": "[5]", "result": 60, "unit": "%"}, {"measurement": "Activity", "setting": "[6]", "result": 100, "unit": "%"}, {"measurement": "Activity", "setting": "[7]", "result": 100, "unit": "%"}, {"measurement": "Activity", "setting": "[8]", "result": 100, "unit": "%"}, {"measurement": "Activity", "setting": "[9]", "result": 100, "unit": "%"}, {"measurement": "inhibition", "setting": "Mus musculus", "result": "Active"}, {"measurement": "Activity", "setting": "[10]", "result": 100, "unit": "%"}, {"measurement": "Activity", "setting": "[11]", "result": 100, "unit": "%"}, {"measurement": "Activity", "setting": "[12]", "result": 100, "unit": "%"}, {"measurement": "Activity", "setting": "[13]", "result": 73, "unit": "%"}, {"measurement": "Activity", "setting": "[14]", "result": 93, "unit": "%"}, {"measurement": "Activity", "setting": "[15]", "result": 86, "unit": "%"}, {"measurement": "Activity", "setting": "[16]", "result": 100, "unit": "%"}, {"measurement": "Activity", "setting": "[17]", "result": 93, "unit": "%"}, {"measurement": "Activity", "setting": "[18]", "result": 100, "unit": "%"}, {"measurement": "Activity", "setting": "[19]", "result": 100, "unit": "%"}]}]}
